Assay results reported in ChEMBL document CHEMBL1153427, “1-Sulfonyl-4-acylpiperazines as selective cannabinoid-1 receptor (CB1R) inverse agonists for the treatment of obesity” (J Med Chem, 2009).

Columns and labels:
[1] = biological target: T1, Cannabinoid receptor 1 (Homo sapiens, UniProt P21554); assay: Inverse agonist activity at human recombinant CB1R expressed in CHO cells assessed as increase in forskolin-stimulated cAMP level; format: functional, cell-based
Outline: (§1)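 Recombinant CB1R-CHO cells were incubated with test compound across a range of concentrations, plus forskolin and the phosphodiesterase inhibitor IBMX. Buffer was Earle's balanced salt solution with 5 mM MgCl₂, 10 mM HEPES pH 7.3 and 1 mg/mL BSA, for 30 min at room temperature, with cAMP read out.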

[2] = tested on: Rattus norvegicus; assay: Reduction of overnight food intake in diet induced obese Sprague-Dawley rat at 3 mg/kg, po; format: functional; design: scale not given: the % may be the effect or the level left
Outline: (§2)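 Male DIO rats were acclimated at least 3 days in an automated food-intake system, where computer-linked balances logged grams of food eaten every 5 min. They were fed milled MHF diet throughout. Compound or vehicle (10% Tween-80 in water) was given by oral gavage 1 h before dark-cycle onset. Overnight food intake and body-weight change were measured against vehicle, with significance set at P < 0.05.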

[3] = biological target: T1, Cannabinoid receptor 1; assay: Displacement of [3H]CP-55940 from human recombinant CB1R expressed in CHO cells; format: cell-based
Outline: (§3)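 Radioligand competition used 0.5 nM [³H]CP55940 with recombinant human CB1R-CHO or CB2R-CHO membranes. Bound and free ligand were separated by filtration, and IC₅₀ came from nonlinear curve fitting.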

[4] = biological target: Cannabinoid receptor 2 (Homo sapiens, UniProt P34972); assay: Displacement of [3H]CP-55940 from human recombinant CB2R expressed in CHO cells; format: cell-based; outline: as §3
Chain of Cannabinoid receptor 2 (P34972 whole entry): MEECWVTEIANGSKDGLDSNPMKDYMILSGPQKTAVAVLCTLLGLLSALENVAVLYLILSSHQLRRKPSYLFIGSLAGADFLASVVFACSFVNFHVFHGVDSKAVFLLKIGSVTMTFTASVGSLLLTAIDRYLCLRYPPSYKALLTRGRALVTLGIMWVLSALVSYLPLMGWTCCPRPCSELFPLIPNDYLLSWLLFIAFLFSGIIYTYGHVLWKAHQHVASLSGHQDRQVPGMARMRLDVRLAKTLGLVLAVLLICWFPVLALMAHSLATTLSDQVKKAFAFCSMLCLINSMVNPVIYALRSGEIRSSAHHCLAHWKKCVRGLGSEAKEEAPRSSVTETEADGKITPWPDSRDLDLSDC

[5] = Ratio of drug level in brain to plasma in Sprague-Dawley rat at 1 mg/kg, iv and 2 mg/kg, po over 0.25 to 4 hrs; format: ADME, organism-based
Outline: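 Male Sprague-Dawley rats got 1 mpk iv for brain penetration and were euthanised by CO₂ 1 h later. Whole brain was frozen on dry ice, and blood was taken by cardiac puncture into lithium heparin. PK arms were dosed 1 mpk iv and 2 mpk po, with blood sampled at several time points. Plasma and brain homogenate were extracted by protein precipitation and analysed by LCMS².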

[6] = biological target: T1, Cannabinoid receptor 1; assay: Displacement of [3H]SR141716 from human recombinant CB1R expressed in CHO cells; format: cell-based
[7] = biological target: T2, Cannabinoid receptor 1 (Rattus norvegicus, UniProt P20272); assay: Agonist activity at rat recombinant CB1R expressed in CHO cells assessed as inhibition of forskolin-stimulated cAMP level; format: functional, cell-based; outline: as §1
T2 sequence (P20272 whole entry): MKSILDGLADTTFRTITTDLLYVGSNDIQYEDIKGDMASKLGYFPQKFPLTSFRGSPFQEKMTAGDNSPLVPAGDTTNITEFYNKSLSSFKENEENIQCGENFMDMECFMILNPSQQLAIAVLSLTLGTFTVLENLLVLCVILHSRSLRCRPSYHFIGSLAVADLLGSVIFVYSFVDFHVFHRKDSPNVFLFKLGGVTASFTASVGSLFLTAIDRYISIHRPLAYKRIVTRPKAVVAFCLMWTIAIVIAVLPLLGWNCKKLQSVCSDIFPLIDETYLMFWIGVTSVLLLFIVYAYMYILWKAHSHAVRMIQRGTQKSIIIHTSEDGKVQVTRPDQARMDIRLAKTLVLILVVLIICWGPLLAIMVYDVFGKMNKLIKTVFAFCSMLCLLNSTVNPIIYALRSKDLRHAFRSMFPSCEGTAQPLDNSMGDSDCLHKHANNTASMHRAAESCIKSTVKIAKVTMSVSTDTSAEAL

[8] = biological target: T2, Cannabinoid receptor 1; assay: Displacement of [3H]CP-55940 from rat recombinant CB1R expressed in CHO cells; format: cell-based
[9] = tested on: Rattus norvegicus; assay: Reduction of body weight in diet induced obese Sprague-Dawley rat at 3 mg/kg, po; format: functional; outline: as §2
[10] = biological target: T2, Cannabinoid receptor 1; assay: Antagonist activity at rat recombinant CB1R expressed in CHO cells assessed as inhibition of methanandamide-stimulated cAMP level; format: functional, cell-based
Outline: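 Antagonist mode of the forskolin-stimulated cAMP assay in CB1R-CHO cells. Methanandamide at 300 nM was the agonist challenge, and IC₅₀ was determined across test-compound concentrations. Percent inhibition was also recorded at a single 2 µM test concentration.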

[11] = biological target: T2, Cannabinoid receptor 1; assay: Displacement of [3H] SR-141716 from rat recombinant CB1R expressed in CHO cells; format: cell-based
[12] = biological target: Voltage-gated inwardly rectifying potassium channel KCNH2 (Homo sapiens, UniProt Q12809); assay: Inhibition of human ERG by MK-0499 binding assay
Chain of Voltage-gated inwardly rectifying potassium channel KCNH2 (Q12809 whole entry): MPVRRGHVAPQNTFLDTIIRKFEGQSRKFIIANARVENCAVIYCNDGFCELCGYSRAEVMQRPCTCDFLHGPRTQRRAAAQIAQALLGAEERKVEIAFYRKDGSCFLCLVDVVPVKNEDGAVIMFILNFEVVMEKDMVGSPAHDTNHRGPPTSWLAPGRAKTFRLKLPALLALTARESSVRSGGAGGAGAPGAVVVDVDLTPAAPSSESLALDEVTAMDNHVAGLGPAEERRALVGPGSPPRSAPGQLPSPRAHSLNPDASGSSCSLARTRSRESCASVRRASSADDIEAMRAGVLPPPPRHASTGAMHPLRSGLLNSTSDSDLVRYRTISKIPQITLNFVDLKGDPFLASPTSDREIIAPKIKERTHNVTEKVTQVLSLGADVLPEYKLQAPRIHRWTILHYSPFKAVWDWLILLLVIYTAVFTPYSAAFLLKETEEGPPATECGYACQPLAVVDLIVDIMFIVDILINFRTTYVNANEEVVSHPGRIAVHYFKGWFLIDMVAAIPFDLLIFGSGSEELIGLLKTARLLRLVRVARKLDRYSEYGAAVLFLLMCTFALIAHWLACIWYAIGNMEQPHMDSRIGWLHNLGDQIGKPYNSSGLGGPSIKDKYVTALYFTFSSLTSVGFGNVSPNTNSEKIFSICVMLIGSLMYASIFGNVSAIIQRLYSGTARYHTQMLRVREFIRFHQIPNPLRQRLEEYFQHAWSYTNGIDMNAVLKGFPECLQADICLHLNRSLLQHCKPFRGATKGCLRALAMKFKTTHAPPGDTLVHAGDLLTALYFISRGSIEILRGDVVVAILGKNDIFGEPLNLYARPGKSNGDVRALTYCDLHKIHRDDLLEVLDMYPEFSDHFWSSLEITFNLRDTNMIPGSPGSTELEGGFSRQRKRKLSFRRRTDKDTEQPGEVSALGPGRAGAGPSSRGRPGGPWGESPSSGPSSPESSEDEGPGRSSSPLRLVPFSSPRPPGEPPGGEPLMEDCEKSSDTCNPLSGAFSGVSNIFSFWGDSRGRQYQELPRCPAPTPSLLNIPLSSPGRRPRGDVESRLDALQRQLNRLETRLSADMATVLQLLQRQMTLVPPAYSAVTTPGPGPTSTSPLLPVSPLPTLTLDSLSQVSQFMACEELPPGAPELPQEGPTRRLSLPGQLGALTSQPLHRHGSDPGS

[13] = biological target: Cytochrome P450 3A4 (Homo sapiens, UniProt P08684); assay: Inhibition of CYP3A4; format: ADME
Chain of Cytochrome P450 3A4 (P08684 whole entry): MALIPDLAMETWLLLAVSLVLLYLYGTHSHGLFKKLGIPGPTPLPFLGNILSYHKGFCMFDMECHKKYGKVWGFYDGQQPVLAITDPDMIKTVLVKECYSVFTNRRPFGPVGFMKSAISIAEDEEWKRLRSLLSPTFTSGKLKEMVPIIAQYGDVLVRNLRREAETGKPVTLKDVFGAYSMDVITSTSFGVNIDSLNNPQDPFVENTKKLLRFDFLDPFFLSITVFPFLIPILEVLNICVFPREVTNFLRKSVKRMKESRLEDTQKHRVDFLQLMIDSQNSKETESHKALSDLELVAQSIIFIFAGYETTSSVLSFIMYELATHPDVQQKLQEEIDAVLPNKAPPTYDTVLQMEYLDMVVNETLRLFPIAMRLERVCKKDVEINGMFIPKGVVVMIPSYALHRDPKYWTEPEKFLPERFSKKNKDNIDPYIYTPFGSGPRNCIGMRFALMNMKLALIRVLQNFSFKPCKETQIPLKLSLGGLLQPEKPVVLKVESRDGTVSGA

[14] = biological target: Cytochrome P450 2C9 (Homo sapiens, UniProt P11712); assay: Inhibition of CYP2C9; format: ADME
Chain of Cytochrome P450 2C9 (P11712 whole entry): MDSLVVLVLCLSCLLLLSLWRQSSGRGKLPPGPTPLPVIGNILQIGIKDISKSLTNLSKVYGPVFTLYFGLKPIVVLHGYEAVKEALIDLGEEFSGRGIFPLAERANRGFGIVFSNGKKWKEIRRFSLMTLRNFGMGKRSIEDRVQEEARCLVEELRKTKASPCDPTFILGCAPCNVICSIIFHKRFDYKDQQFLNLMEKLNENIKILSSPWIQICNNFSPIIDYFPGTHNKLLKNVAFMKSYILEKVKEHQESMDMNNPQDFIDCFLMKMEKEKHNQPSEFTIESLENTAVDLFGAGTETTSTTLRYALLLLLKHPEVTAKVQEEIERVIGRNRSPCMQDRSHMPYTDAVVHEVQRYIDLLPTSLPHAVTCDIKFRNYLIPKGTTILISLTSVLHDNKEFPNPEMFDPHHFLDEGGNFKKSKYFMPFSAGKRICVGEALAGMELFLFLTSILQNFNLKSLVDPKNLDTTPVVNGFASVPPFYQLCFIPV

[15] = Bioavailability in Sprague-Dawley rat at 1 mg/kg, iv and 2 mg/kg, po; format: ADME, organism-based; conditions: in vivo
Outline: (§4)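 Male Sprague-Dawley rats received 1 mpk intravenously or 2 mpk orally. Blood was drawn at various time points into lithium heparin and centrifuged, and plasma was stored at -70 °C. Plasma was extracted by protein precipitation and analysed by LC-MS/MS.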

[16] = Volume of distribution at steady state in Sprague-Dawley rat at 1 mg/kg, iv and 2 mg/kg, po; format: ADME, organism-based; conditions: in vivo, read-out: Vdss; outline: as §4
[17] = Cmax in rhesus monkey; format: ADME, organism-based, Macaca mulatta; conditions: in vivo
[18] = Plasma clearance in rhesus monkey; format: ADME, organism-based, Macaca mulatta
[19] = Oral bioavailability in rhesus monkey; format: ADME, organism-based, Macaca mulatta; conditions: in vivo
[20] = Half life in dog; format: ADME, organism-based, Canis lupus familiaris; conditions: in vivo
[21] = Volume of distribution at steady state in rhesus monkey; format: ADME, organism-based, Macaca mulatta; conditions: in vivo, read-out: Vdss
[22] = species: Rattus norvegicus; assay: Reduction of overnight food intake in diet induced obese Sprague-Dawley rat assessed as minimal effective dose; format: functional; conditions: feed or water, read-out: MED; outline: as §2
[23] = Ratio of drug level in brain to plasma in Sprague-Dawley rat at 1 mg/kg, iv and 2 mg/kg, po after 4 hrs; format: ADME, organism-based
[24] = Cmax in dog; format: ADME, organism-based, Canis lupus familiaris; conditions: in vivo
[25] = Half life in Sprague-Dawley rat at 1 mg/kg, iv and 2 mg/kg, po; format: ADME, organism-based; conditions: in vivo; outline: as §4
[26] = Bioavailability in dog; format: ADME, organism-based, Canis lupus familiaris; conditions: in vivo
[27] = Half life in rhesus monkey; format: ADME, organism-based, Macaca mulatta; conditions: in vivo
[28] = Cmax in Sprague-Dawley rat at 1 mg/kg, iv and 2 mg/kg, po; format: ADME, organism-based; conditions: in vivo; outline: as §4
[29] = biological target: T3, Cytochrome P450 2C8 (Homo sapiens, UniProt P10632); assay: Inhibition of CYP2C8; format: ADME
T3 sequence (P10632 whole entry): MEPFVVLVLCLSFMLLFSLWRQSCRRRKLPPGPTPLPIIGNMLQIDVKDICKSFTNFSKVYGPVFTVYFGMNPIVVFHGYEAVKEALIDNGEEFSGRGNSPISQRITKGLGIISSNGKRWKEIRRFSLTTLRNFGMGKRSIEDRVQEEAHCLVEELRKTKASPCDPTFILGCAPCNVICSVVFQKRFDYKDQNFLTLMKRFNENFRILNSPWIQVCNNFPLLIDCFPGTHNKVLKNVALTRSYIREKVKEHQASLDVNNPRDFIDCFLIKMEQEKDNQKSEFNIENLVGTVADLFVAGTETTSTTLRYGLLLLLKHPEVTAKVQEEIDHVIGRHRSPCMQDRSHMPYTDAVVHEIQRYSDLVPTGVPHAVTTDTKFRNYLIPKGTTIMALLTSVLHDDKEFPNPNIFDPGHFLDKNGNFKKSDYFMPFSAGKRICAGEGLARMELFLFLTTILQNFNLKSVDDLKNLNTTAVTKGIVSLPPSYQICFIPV

[30] = Plasma clearance in dog; format: ADME, organism-based, Canis lupus familiaris
[31] = Plasma clearance in Sprague-Dawley rat at 1 mg/kg, iv and 2 mg/kg, po; format: ADME, organism-based; outline: as §4
[32] = Volume of distribution at steady state in dog; format: ADME, organism-based, Canis lupus familiaris; conditions: in vivo, read-out: Vdss
[33] = biological target: T1, Cannabinoid receptor 1; assay: Agonist activity at human recombinant CB1R expressed in CHO cells assessed as inhibition of forskolin-stimulated cAMP level; format: functional, cell-based; outline: as §1

T1 sequence (P21554 whole entry): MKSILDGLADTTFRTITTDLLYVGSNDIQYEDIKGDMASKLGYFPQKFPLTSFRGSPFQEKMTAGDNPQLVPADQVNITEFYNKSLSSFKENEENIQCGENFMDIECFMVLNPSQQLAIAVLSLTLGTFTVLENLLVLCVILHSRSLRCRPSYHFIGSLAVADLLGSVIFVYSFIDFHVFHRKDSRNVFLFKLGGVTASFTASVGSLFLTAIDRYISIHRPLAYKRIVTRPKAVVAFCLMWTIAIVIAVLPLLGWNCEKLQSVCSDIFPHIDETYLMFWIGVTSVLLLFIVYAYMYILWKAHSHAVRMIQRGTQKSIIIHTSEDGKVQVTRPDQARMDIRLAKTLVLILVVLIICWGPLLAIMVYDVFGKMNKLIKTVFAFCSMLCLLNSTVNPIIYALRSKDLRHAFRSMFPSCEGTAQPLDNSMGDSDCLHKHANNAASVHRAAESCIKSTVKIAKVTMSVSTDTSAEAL

O=C(Cc1ccc(C(F)(F)F)cc1)N1CCN(S(=O)(=O)c2cc(C3CC3)cc(C(F)(F)F)c2)CC1
EC50 [1]: 1 nM | Activity [2]: -40% | IC50 [3]: 1.2 nM | IC50 [4]: > 10 µM | Kp [5]: 1.1 | IC50 [6]: 0.5 nM | EC50 [7]: 0.6 nM | IC50 [8]: 27 nM | Activity [9]: -2 g | IC50 [10]: 1.9 nM | IC50 [11]: 11 nM

O=C([C@@H]1C[C@H]1c1ccc(C(F)(F)F)cc1)N1CCN(S(=O)(=O)c2cc(C(O)C(F)(F)F)cc(C(F)(F)F)c2)CC1 (mixture of isomers)
IC50 [3]: 1.5 nM | IC50 [4]: > 10 µM | IC50 [12]: 60 nM | Activity [9]: -8 g

O=C([C@@H]1C[C@H]1c1ccc(C(F)(F)F)cc1)N1CCN(S(=O)(=O)c2cc(-c3nnc[nH]3)cc(C(F)(F)F)c2)CC1
IC50 [13]: 4.7 µM | IC50 [14]: 6 µM | bioavailability [15]: 31% | Vd [16]: 3.8 L/kg | Cmax [17]: 3 nM | clearance [18]: 14.6 mL/min/kg | bioavailability [19]: < 2% | IC50 [3]: 0.2 nM | half-life [20]: 516 min | Vd [21]: 2.5 L/kg | IC50 [4]: > 10 µM | minimal effective dose [22]: 0.3 mg/kg | Kp at 4 h [23]: 0.2 | Cmax [24]: 210 nM | half-life [25]: 228 min | bioavailability [26]: 26% | half-life [27]: 120 min | Cmax [28]: 190 nM | IC50 [29]: 15 µM | clearance [30]: 1.4 mL/min/kg | Activity [9]: -14 g | clearance [31]: 23.7 mL/min/kg | Vd [32]: 1.1 L/kg

O=C([C@@H]1C[C@H]1c1ccc(C(F)(F)F)cc1)N1CCN(S(=O)(=O)c2cc(-c3ccn[nH]3)cc(C(F)(F)F)c2)CC1
IC50 [3]: 0.3 nM | IC50 [4]: > 10 µM | IC50 [12]: 500 nM | Activity [9]: -10 g

O=C(c1ccc(C(F)(F)F)cc1)N1CCN(S(=O)(=O)c2cc(C3CC3)cc(C(F)(F)F)c2)CC1
bioavailability [15]: 47% | Activity [2]: -14% | Vd [16]: 2.7 L/kg | IC50 [3]: 58 nM | Kp [5]: 0.8 | half-life [25]: 1140 min | IC50 [6]: 47 nM | EC50 [7]: 4.4 nM | IC50 [8]: 175 nM | EC50 [33]: 1.3 nM | Activity [9]: 8 g | clearance [31]: 1.9 mL/min/kg | IC50 [10]: 77 nM | IC50 [11]: 227 nM

O=C([C@@H]1C[C@H]1c1ccc(C(F)(F)F)cc1)N1CCN(S(=O)(=O)c2cc(C3CC3)cc(C(F)(F)F)c2)CC1
bioavailability [15]: 74% | EC50 [1]: 5.8 nM | Activity [2]: -59% | Vd [16]: 5.4 L/kg | IC50 [3]: 0.3 nM | IC50 [4]: > 10 µM | Kp at 4 h [23]: 0.3 | Kp [5]: 0.8 | half-life [25]: 1320 min | IC50 [6]: 0.1 nM | EC50 [7]: 3.4 nM | IC50 [8]: 2.2 nM | EC50 [33]: 5.8 nM | Activity [9]: -14 g | clearance [31]: 3.7 mL/min/kg | IC50 [10]: 9.2 nM | IC50 [11]: 0.2 nM
